Source: PMC3422889 (The Journal of organic chemistry, 2009)
Where two headings read alike, the source gives them in different places. Each block holds one compound with its values, some of them ahead of it.

What was measured:
[1] = Quantitative photolysis, quantum yields for disappearance; assay type: physicochemical; settings: for φdis (1-octanol): solvent 1-octanol
Method in brief: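 Test compound (1–9 mM) with caffeine or 4-acetamidophenol internal standard was dissolved in water, buffer, salt solution or solvent in quartz tubes. Samples were irradiated in a Rayonet reactor with two 3000 Å lamps, or at 350 nm for the TRIS pH 9.0/LiClO4 case. Aliquots taken every 30 s up to 5 min (<20% conversion) went to LC/UV or LC/MS/MS. Photon flux came from ferrioxalate actinometry. At least three independent runs were done.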

[2] = Picosecond pump-probe transient absorption, singlet and triplet lifetimes; assay type: physicochemical; settings: for kpF rate constant for the photo-Favorskii process: calculated as φdis/3τ
Method in brief: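 Transient absorption used the femtosecond pump–supercontinuum probe method. Pump pulses were 266 nm, 1 μJ, <100 fs. The supercontinuum probe spanned 270–690 nm, with both beams focused to 0.2 mm on sample flowing through a 0.4 mm cell. Detection was by photodiode array. Spectra were corrected for chirp and solvent contribution. kpF was taken as φdis/3τ.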

[3] = Stern-Volmer quenching with potassium sorbate; assay type: physicochemical; settings: H2O
Method in brief: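 pHP-GABA solutions (0.001–0.01 M) were diluted with potassium sorbate (0–0.1 M) in water. They were photolyzed under the quantum-yield conditions, and GABA-release quantum efficiencies were measured. KSV was the slope of φ0/φ versus [Q]. Triplet lifetime was derived assuming kq equals the diffusion rate, 7.2 × 10^9 […].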

[4] = Nanosecond flash photolysis, decay of the 340-nm transient; assay type: physicochemical; settings: water containing ca. 10 % ACN
[5] = Effect of H2O on the rate of disappearance of the 390-400 nm band; assay type: physicochemical; settings: CH3CN cosolvent
[6] = wholly aqueous solution; cited from earlier work
[7] = cited from earlier work

φdis (1-octanol) [1]: 0.12
1τ singlet lifetime ([2]; H2O): 2.3 ps
3τ triplet lifetime ([2]; H2O): 0.34 ns
Structure (SMILES): NCCCC(=O)OCC(=O)c1ccc(O)cc1 [compound 1, pHP GABA]
kpF rate constant for the photo-Favorskii process ([2]; H2O): 6.00 10^8 s^−1

quantum yield in 10% H2O:CH3CN ([1]; 10% (v:v) H2O:CH3CN): 0.12
quantum yield in dry CH3CN ([1]; dry CH3CN): 0.03
φdis (1-octanol) [1]: 0.14
release of the amino acid upon irradiation ([1]; λ > 300 nm, aqueous media, ambient conditions): quantitatively released
3τ triplet lifetime ([2]; 10% CH3CN/H2O, pump-probe): 0.71 ns
3τ triplet lifetime ([2]; H2O): 0.46 ns
KSV Stern-Volmer constant [3]: 20 M⁻¹
Structure (SMILES): NCCCC(=O)OCC(=O)c1ccc(O)c(OC(F)(F)F)c1 [compound 2, CF3O-pHP GABA]
kpF rate constant for the photo-Favorskii process ([2]; H2O): 1.98 10^8 s^−1
kdec decay rate constant of the 340-nm transient [4]: ~6.5e+06 s⁻¹

Structure (SMILES): CCOP(=O)(OCC)OCC(=O)c1ccc(O)cc1 [pHP diethyl phosphate]
3kdis ([5]; 74.53 mol % H2O): 3.30 × 10^9 S^−1
3kdis ([5]; 95.14 mol % H2O): 9.95 × 10^9 S^−1
3kdis ([5]; 100.00 mol % H2O): 1.6 × 10^10 S^−1
3τ triplet lifetime [6]: 60 ps
3kdis ([7]; 0.00 mol % H2O, CH3CN, ref B. Hellrung, J. Wirz unpublished): 2.62 × 10^5 S^−1
3kdis ([7]; 5.04 mol % H2O, CH3CN cosolvent, ref B. Hellrung, J. Wirz unpublished): 2.72 × 10^6 S^−1
3kdis ([7]; 7.51 mol % H2O, CH3CN cosolvent, ref B. Hellrung, J. Wirz unpublished): 6.56 × 10^6 S^−1
3kdis ([7]; 10.00 mol % H2O, CH3CN cosolvent, ref B. Hellrung, J. Wirz unpublished): 1.15 × 10^7 S^−1
3kdis ([7]; 15.03 mol % H2O, CH3CN cosolvent, ref B. Hellrung, J. Wirz unpublished): 3.84 × 10^7 S^−1
3kdis ([7]; 24.54 mol % H2O, CH3CN cosolvent, ref Phillips 14): 1.11 × 10^8 S^−1
3kdis ([7]; 34.05 mol % H2O, CH3CN cosolvent, ref Phillips 14): 4.17 × 10^8 S^−1
3kdis ([7]; 49.38 mol % H2O, CH3CN cosolvent, ref Phillips 14): 7.81 × 10^8 S^−1
3kdis ([7]; 55.64 mol % H2O, CH3CN cosolvent, ref Phillips 14): 1.25 × 10^9 S^−1
3kdis ([7]; 66.11 mol % H2O, CH3CN cosolvent, ref Phillips 14): 1.89 × 10^9 S^−1
3kdis ([7]; 89.77 mol % H2O, CH3CN cosolvent, ref Phillips 14): 3.45 × 10^9 S^−1
